In series [1] the target is T1, Beta-N-acetyl-D-hexosaminidase-A/B (Homo sapiens, UniProt P07686+P06865).
T1 sequence (P07686 whole entry): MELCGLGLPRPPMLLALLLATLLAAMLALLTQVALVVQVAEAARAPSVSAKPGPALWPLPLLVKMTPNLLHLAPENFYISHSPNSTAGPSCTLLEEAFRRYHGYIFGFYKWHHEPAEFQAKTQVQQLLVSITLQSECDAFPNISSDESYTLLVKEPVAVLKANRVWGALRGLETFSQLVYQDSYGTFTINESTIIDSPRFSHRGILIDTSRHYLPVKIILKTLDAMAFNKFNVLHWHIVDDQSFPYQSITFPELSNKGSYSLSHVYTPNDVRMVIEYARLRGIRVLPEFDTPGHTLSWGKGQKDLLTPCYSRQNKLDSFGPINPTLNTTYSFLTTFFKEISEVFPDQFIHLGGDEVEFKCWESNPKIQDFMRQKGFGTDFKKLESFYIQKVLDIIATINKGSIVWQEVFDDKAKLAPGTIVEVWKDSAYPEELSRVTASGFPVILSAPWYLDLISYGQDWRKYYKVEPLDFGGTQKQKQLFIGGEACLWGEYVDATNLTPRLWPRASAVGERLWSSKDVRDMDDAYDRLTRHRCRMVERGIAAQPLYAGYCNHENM
T1 sequence (P06865 whole entry): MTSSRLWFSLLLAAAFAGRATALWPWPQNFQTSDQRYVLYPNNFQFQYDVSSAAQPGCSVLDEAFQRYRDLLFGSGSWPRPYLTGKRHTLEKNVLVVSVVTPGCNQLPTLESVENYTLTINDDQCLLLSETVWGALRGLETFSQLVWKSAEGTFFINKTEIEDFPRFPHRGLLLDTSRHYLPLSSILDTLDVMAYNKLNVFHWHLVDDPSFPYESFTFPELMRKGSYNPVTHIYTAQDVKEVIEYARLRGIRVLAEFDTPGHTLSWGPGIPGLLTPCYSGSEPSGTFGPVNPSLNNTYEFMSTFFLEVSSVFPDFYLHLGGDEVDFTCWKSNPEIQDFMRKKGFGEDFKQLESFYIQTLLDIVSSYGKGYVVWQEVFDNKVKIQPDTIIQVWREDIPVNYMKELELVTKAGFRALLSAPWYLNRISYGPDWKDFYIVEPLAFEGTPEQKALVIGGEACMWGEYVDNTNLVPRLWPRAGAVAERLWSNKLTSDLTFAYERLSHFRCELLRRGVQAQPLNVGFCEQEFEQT
As to the kind of experiment: Inhibition of human placental HexA using pNPGlcNAc substrate.

Series [2] in a line: Toxicity against ATSD patient fibroblasts assessed as reduction in beta-galactosidase activity at >400 uM. It counts as cell-based. On the set-up: scale not given: the % may be the effect or the level left. The following applies: human, fibroblast.
Series [3] deals with T2, Beta-hexosaminidase subunit alpha (Homo sapiens), P06865 [G269S].
T2 sequence (whole entry): T1 sequence (P06865 whole entry) with G269S
Put plainly: Chaperoning efficacy at HexA alpha G269S mutant in ATSD patient fibroblasts assessed as maximum increase in enzyme activity using MUGS substrate incubated for 1 to 2 hrs by spectrofluorometry relative to control. The essentials:
(§1)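 G269S-homozygous ATSD patient fibroblasts plated at 70−90% confluence and treated 5 days with serially diluted compound in DMEM/10% FBS, DMSO held at 1%. After PBS washes, cells were lysed in McIlvaine buffer pH 4.5 with 0.4% Triton X-100 and 0.025% HSA at 4 °C for 30 min. Lysate was incubated with MUGS (1.6 mM) at 37 °C for 1−2 h and stopped with 0.1 M MAP pH 10.5. Fluorescence read at Ex 365/Em 450 nm. Activity expressed relative to mock (1% DMSO) cells; triplicates.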

Series [4] has the same test system. As to the kind of experiment: Chaperoning efficacy at HexA alpha G269S mutant in ATSD patient fibroblasts assessed as drug level causing maximum increase in enzyme activity using MUGS substrate incubated for 1 to 2 hrs by spectrofluorometry relative to control. The essentials:
as §1

Series [5] can be described thus: Toxicity against ATSD patient fibroblasts assessed as reduction in beta-galactosidase activity at. In kind it is cell-based. The conditions noted are these: human, fibroblast.
The target in series [6] is Signal transducer and activator of transcription 3 (Homo sapiens) (UniProt P40763). As to the kind of experiment: Inhibition of STAT3 phosphorylation at 100 uM.
Signal transducer and activator of transcription 3 (Homo sapiens), sequence (P40763 whole entry): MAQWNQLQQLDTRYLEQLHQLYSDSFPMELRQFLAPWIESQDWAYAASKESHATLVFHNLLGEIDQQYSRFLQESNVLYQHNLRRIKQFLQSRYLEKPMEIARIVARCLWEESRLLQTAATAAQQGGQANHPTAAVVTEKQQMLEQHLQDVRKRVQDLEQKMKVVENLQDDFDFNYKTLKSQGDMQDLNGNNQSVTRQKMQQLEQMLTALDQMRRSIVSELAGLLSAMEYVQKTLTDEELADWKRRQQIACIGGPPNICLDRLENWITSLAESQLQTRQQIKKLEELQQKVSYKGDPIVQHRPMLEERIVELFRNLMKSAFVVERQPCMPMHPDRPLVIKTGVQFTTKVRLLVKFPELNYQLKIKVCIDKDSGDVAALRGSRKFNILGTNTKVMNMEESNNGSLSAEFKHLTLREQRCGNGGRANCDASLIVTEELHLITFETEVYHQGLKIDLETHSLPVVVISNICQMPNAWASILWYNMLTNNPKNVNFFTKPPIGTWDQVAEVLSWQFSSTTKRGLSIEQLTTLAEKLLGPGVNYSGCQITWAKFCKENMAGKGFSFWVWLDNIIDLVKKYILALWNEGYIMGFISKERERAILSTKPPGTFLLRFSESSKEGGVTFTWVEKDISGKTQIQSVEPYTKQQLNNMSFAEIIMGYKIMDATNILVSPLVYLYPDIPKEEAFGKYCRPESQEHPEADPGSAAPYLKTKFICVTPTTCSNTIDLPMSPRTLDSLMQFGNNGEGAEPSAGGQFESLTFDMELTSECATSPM
Series [7] concerns the target T3, Dihydrofolate reductase (Homo sapiens) (UniProt P00374).
T3 sequence (whole entry): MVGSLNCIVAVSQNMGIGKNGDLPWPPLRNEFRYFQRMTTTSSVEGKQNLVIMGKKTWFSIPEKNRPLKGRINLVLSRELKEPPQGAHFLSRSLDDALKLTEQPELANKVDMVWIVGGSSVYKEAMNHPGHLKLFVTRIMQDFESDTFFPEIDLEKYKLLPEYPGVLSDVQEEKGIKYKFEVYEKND
Put plainly: Inhibition of human DHFR.

The test system of series [8] is T2, Beta-hexosaminidase subunit alpha (Homo sapiens), P06865 [G269S]. As to the kind of experiment: Chaperoning efficacy at HexA alpha G269S mutant in ATSD patient fibroblasts assessed as maximum increase in enzyme activity using MUGS substrate incubated for 1 to 2 hrs by spectrofluorometry relative to pyrimethamine.
Series [9] can be described thus: Toxicity against ATSD patient fibroblasts assessed as reduction in beta-galactosidase activity at >200 uM. It counts as cell-based. The conditions noted are these: human, fibroblast.
The target of series [10] is Beta-hexosaminidase subunit alpha (Homo sapiens, UniProt P06865, G269S). As to the kind of experiment: Inhibition of HexA alpha G269S mutant in ATSD patient fibroblasts using MUG substrate incubated for 1 to 2 hrs at pH 4.5 by spectrofluorometry.

For orientation: IC50 means the midpoint of a concentration-inhibition curve. A word on the pIC50: it is the IC50 on a negative log10 scale, so that one unit is a factor of ten.

SMILES strings stand for the structures. Substitutions are numbered along the chain they refer to. pIC50: −log10 of the molar value. Calls of active or inactive are those of the source. The rule behind the calls is not given here.

For `Cc1nc(N)nc(N)c1-c1ccc(Cl)cc1`, the IC50 in [1] is more than 560 µM.

In the case of `CCc1nc(N)nc(N)c1-c1ccc(C)cc1`, the Activity in series [2] is more than 60%; in series [4] it was 30 µM; in series [5], “Toxic”. In addition, in series [3], the fold change (FC) is 1.7. Besides, the IC50 in [1] was determined as 40 µM.

For `CCc1nc(N)nc(N)c1-c1ccc(Cl)cc1` [PYRIMETHAMINE], the results for the Activity in [2], in [4] and in series [5] were more than 60%, 30 µM and “Toxic”, respectively. Further, the fold change (FC) in [3] stood at 2.1. For the same compound, the inhibition entry in series [6] and in series [7] was “Active” each time.

As for `CCc1nc(N)nc(N)c1-c1cc(C)cc(C)c1`, the results for the Activity in series [2], in series [4] and in [8] were more than 60%, 100 µM and 30%, respectively. Besides, the fold change (FC) in series [3] was 2.5.

For the compound `CCc1nc(N)nc(N)c1-c1cccc(C)c1`, the values for the Activity in [2], in series [4] and in [8] were more than 60%, 100 µM and 30%, respectively. In series [3], the fold change (FC) came out at 2.9.

As to `CCc1nc(N)ncc1-c1ccc(C(F)(F)F)cc1`, the half-inhibitory concentration (IC50) in series [1] was more than 400 µM.

With `CCc1nc(N)nc(N)c1-c1ccccc1`, the values for the Activity result in series [9], in series [2] and in series [8] were “Toxic”, “Non-toxic” and 30%, respectively. The fold change (FC) in [3] amounted to 2.7. Moreover, the negative logarithm of the IC50 (pIC50) in [10] is 4.57. For the same compound, the inhibition entry in series [7] was “Active”.

With `CCc1nc(N)nc(N)c1-c1ccccc1C`, the Activity in [2] was more than 60%; in series [4], 100 µM; in series [8] it was 30%. The fold change (FC) in series [3] is 2.3. The IC50 in series [1] amounted to 43 µM.

In [1], `CCc1nc(N)ncc1-c1ccc(Cl)cc1` came in with a concentration for half-maximal inhibition (IC50) of more than 400 µM.

As to `CC(C)c1nc(N)nc(N)c1-c1ccc(Cl)cc1`, the half-inhibitory concentration (IC50) in [1] was more than 410 µM.

Regarding `CCc1nc(N)[nH]c(=O)c1-c1ccc(Cl)cc1`, in [1], the IC50 is more than 2100 µM.

For `CCc1ncncc1-c1ccc(C(F)(F)F)cc1`, the IC50 in series [1] was more than 940 µM.

Consider `NCc1nc(N)nc(N)c1-c1ccc(Cl)cc1`, for which, in series [1], the IC50 came out at 180 µM.

With `CCc1nc(N)nc(N)c1-c1ccc(OC)cc1`, the Activity is more than 60% in [2], 30 µM in series [4] and “Toxic” in series [5]. Besides, the fold change (FC) in [3] stood at 2. The half-maximal inhibitory concentration (IC50) in series [1] was 18 µM.

Take `CCCCc1nc(N)nc(N)c1-c1ccc(Cl)cc1`: the half-maximal inhibitory concentration (IC50) in [1] is more than 1400 µM.

As for `CCCc1nc(N)nc(N)c1-c1ccc(Cl)cc1`, the fold change (FC) in series [3] stood at 1.5.

Turning to `CCc1nc(N)nc(N)c1-c1ccc(C(F)(F)F)cc1`, the Activity was more than 60% in series [2], 30 µM in [4] and “Toxic” in series [5]. Also, in series [3], the fold change (FC) turned out to be 2.2.

For the origin of these results see ChEMBL document CHEMBL3576868 (J Med Chem, 2015).
